# Assays:
# Type in all cases: ADME, cell-based
# Conditions in all cases: human
# Caco-2 [1] = assay: Ratio of permeability from basolateral to apical over apical to basolateral side of the Caco-2 cell membrane in presence of 20 uM cyclosporin A
# In short: (§1)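 Caco-2 monolayers (passages 30-39) were grown 21-28 days on polyester Transwell membranes, with batch integrity checked by [14C]-mannitol flux. Bidirectional transport (n = 3) was run at 37 °C with shaking, using peptide at 20 µM final in HBSS pH 7.4 with 0.4% DMSO and inhibitor in HBSS. Sampling continued up to 160 min, with LC-MS-MS quantitation. Papp BL-to-AP/AP-to-BL ratio.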
# Caco-2 [2] = assay: Ratio of permeability from basolateral to apical over apical to basolateral side of the Caco-2 cell membrane in presence of 10 uM GF 120918; in short: as §1
# Caco-2 [3] = assay: Ratio of permeability from basolateral to apical over apical to basolateral side of the Caco-2 cell membrane in presence of 50 uM MK 571; in short: as §1
# Caco-2 [4] = assay: Ratio of permeability from basolateral to apical over apical to basolateral side of the Caco-2 cell membrane in presence of 2 uM GF 120918; in short: as §1
SMILES,Ratio (Caco-2 [1]),Ratio (Caco-2 [2]),Ratio (Caco-2 [3]),Ratio (Caco-2 [4])
CC(C)C[C@@H]1NC(=O)[C@H](Cc2ccccc2)NC(=O)CNC(=O)[C@H](C)NC(=O)[C@H](Cc2ccc(O)cc2)NC(=O)/C=C\c2ccccc2OCOC1=O,12,1.9,,
CC(C)C[C@H]1NC(=O)[C@H](Cc2ccccc2)NC(=O)CNC(=O)[C@H](C)NC(=O)[C@H](Cc2ccc(O)cc2)NC(=O)/C=C\c2ccccc2OCOC1=O,6.1,2.1,,5.4
CC(C)C[C@H]1NC(=O)[C@H](Cc2ccccc2)NC(=O)CNC(=O)[C@@H](C)NC(=O)[C@H](Cc2ccc(O)cc2)NC(=O)/C=C\c2ccccc2OCOC1=O,,2.8,4.9,13

# Now from value to compound:
Ratio (Caco-2 [1]),Ratio (Caco-2 [2]),Ratio (Caco-2 [3]),Ratio (Caco-2 [4]),SMILES
1.2,1,3.8,,CC(=O)N[C@@H](Cc1ccc(O)cc1)C(=O)N[C@@H](C)C(=O)NCC(=O)N[C@@H](Cc1ccccc1)C(=O)N[C@H](CC(C)C)C(N)=O
2.4,1.1,1.1,,CC(=O)N[C@@H](Cc1ccc(O)cc1)C(=O)N[C@H](C)C(=O)NCC(=O)N[C@@H](Cc1ccccc1)C(=O)N[C@@H](CC(C)C)C(N)=O
14,2.3,2.8,5,CC(C)C[C@@H]1NC(=O)[C@H](Cc2ccccc2)NC(=O)CNC(=O)[C@@H](C)NC(=O)[C@H](Cc2ccc(O)cc2)NC(=O)/C=C\c2ccccc2OCOC1=O

# Source: ChEMBL document CHEMBL1149457, “Effects of amino acid chirality and the chemical linker on the cell permeation characteristics of cyclic prodrugs of opioid peptides” (J Med Chem, 2006)
